Experimental findings from ChEMBL document CHEMBL4342473, “Lead Optimization of Benzoxazolone Carboxamides as Orally Bioavailable and CNS Penetrant Acid Ceramidase Inhibitors” (J Med Chem, 2020) are described below.

Activity calls are given as the source filed them. The rule behind the calls is not given here.

Data set [1] deals with T1, Acid ceramidase (Homo sapiens) (UniProt Q13510).
T1 sequence (whole entry): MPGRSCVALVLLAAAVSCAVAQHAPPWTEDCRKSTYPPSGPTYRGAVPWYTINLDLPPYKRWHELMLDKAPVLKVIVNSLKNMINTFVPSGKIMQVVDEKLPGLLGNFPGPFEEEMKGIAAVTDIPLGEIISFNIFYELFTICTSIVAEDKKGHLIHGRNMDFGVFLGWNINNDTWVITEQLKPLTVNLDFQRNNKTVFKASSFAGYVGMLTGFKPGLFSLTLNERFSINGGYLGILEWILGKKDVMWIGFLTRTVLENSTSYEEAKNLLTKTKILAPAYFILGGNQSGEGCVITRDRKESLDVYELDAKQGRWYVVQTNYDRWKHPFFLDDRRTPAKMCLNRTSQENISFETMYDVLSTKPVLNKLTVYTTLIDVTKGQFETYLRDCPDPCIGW
Kind of data set: Inhibition of human acid ceramidase expressed in HEK293 cells at 1 uM using Rbm14-12 as substrate preincubated for 10 mins followed by substrate addition and measured after 3 hrs by fluorescence assay. In kind it is cell-based.

The target of data set [2] is T1, Acid ceramidase (Homo sapiens). Kind of data set: Inhibition of human acid ceramidase expressed in HEK293 cells at 10 uM using Rbm14-12 as substrate preincubated for 10 mins followed by substrate addition and measured after 3 hrs by fluorescence assay. In kind it is cell-based.
Data set [3] can be described thus: Microsomal stability in mouse liver microsomes assessed as parent compound remaining at 4.6 uM preincubated for 15 mins followed by NADPH addition and measured after 60 mins by LC-MS/MS analysis. It counts as ADME, Microsome. Conditions: read-out: Stability. In a few lines: (§1)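 Mouse liver microsome stability; half-life and % parent remaining at 60 min; mean of at least two independent experiments, each in two technical replicates.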
(In general: Liver microsomes are a subcellular fraction often used to study metabolism.)

Data set [4] is described as follows: Half life in mouse liver microsomes at 4.6 uM preincubated for 15 mins followed by NADPH addition and measured up to 60 mins by LC-MS/MS analysis. In kind it is ADME, Microsome. The procedure, abridged:
as §1

In data set [5] the target is T1, Acid ceramidase (Homo sapiens). Kind of data set: Inhibition of human acid ceramidase expressed in HEK293 cells up to 10 uM using Rbm14-12 as substrate preincubated for 10 mins followed by substrate addition and measured after 3 hrs by fluorescence assay. In kind it is cell-based.

For the molecule `CN1CCC(c2ccc3[nH]c(=O)oc3c2)CC1`, the inhibition result in data set [1] and in data set [2] was “inactive” in each case. In the case of `CCCCCNC(=O)n1c(=O)oc2cc(C3CCN(C)CC3)ccc21`, the remaining at 1 h, 4.6 µM in data set [3] was found to be 60%. Broadly, the half-life is how long it takes for the measured level to halve. A lower half-life goes with fast loss. Regarding `O=C(NCCCCc1ccccc1)n1c2c(oc1=O)CNCC2`, the half-life at 4.6 µM in data set [4] was less than 15 min. `O=C(NCCCCc1ccccc1)n1c2c(oc1=O)CCNC2` yielded a half-life at 4.6 µM in data set [4] of less than 15 min. Consider `O=C1Cc2ccccc2N1C(=O)NCCCCc1ccccc1`, for which, in data set [5], the inhibition entry is “inactive”. Same read-out and setting: the value for `O=C1C(=O)N(C(=O)NCCCCc2ccccc2)c2ccccc21` was “inactive”.
